# Screens from PubChem BioAssay.
# NPY Y2 blocker – blocks the human neuropeptide Y Y2 receptor. P49146. NPY-Y2 expressing cells, antagonist mode. inhibition, % at 2.7 µM. 140,000 tested, 0.99% active. AID 793; in the data active = inhibition above about 17%;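 also: 0% = vehicle with agonist challenge and 100% = reference antagonist with challenge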
# EP2 mod – modulates human prostaglandin E2 receptor EP2 signaling. EP2-expressing cells, cAMP HTRF FRET, PGE2 co-stimulation. induction, % at 25 µM. 260,000 tested, 0.83% active;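 active = compounds whose cAMP rise, as percent of the full-agonist control response, exceeds 60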;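 also: rat C6 glioma line stably carrying human EP2 under a CMV promoter; the protocol text gives 20 µM as final concentration; 100% = response of wells given 1 µM PGE2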
# NPY-Y2 PAM-ag – human NPY-Y2 potentiation or agonism, primary screen. P49146. cells expressing NPY-Y2, potentiator/agonist read-out. activation, % at 3.6 µM. 220,000 tested, 0.45% active; in the data active = activation above about 27%;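 also: cells stimulated with NPY near EC25 plus isoproterenol at EC100; 0% = vehicle plus submaximal agonist and 100% = vehicle plus saturating agonist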
# EP2 antag – EP2 receptor (human) inhibition; P43116; C6 glioma cells expressing human EP2, cAMP TR-FRET; cells stimulated with saturating PGE2; inhibition, % at 25 µM; 260,000 tested, 0.52% active;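 active = percent inhibition above 40 after rounding to a whole number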;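 also: rat C6 glioma host cells with rolipram phosphodiesterase inhibitor present; the protocol text gives 20 µM as final concentration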
# NPY-Y1 PAM-ag – potentiators or agonists of human neuropeptide Y receptor Y1; 220,000 tested, 0.37% active; NPY-Y1 expressing cells, potentiator/agonist activation; AID 1304; activation, % at 3.6 µM; P25929; in the data active = activation above about 33%, passing the limit was not always enough;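 also: cells stimulated with NPY at EC10 then isoproterenol at EC100; 0% = low agonist plus stimulus and 100% = saturating agonist plus stimulus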
# Target sequence (P25929 whole entry, looked up): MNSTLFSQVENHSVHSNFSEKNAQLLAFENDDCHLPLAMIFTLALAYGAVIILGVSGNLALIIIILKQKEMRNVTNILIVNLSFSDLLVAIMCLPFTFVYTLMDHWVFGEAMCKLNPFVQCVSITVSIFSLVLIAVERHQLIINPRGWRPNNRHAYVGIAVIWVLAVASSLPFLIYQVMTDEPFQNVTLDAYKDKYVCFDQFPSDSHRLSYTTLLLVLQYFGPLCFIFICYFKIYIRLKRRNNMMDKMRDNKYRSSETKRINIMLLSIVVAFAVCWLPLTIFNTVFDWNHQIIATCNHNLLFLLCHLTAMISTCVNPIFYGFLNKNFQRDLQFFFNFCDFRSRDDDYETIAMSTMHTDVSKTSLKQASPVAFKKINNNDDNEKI
# NPY Y1 blocker – antagonists of human neuropeptide Y receptor Y1 | HEK293-CNG Y1 cells, membrane potential fluorescence; NPY at EC95, then isoproterenol | inhibition, % at 3.6 µM | 200,000 tested, 1% active | P25929;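 active = inhibition above the campaign mean inhibition of all tested compounds plus 3 SD, cut at about 20% in these data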;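 also: 0% = DMSO wells given NPY plus isoproterenol and 100% = isoproterenol alone without NPY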
#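 Benchmarks – high control isoproterenol alone, low control NPY with isoproterenol · Material – HEK293 Y1/CNG channel cell line · Times – dye 3 h, compound 60 min room temperature, stimulation 45 min · Probe or stimulus – NPY (25 nM), isoproterenol (1 µM), Ro 20-1724 (25 µM) · Evaluation – % inhibition of NPY effect · Signal – fluorescence, membrane potential probe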
# NPY-Y1 antag ct – counter-screen for NPY-Y2 antagonists: human NPY-Y1 antagonism | shares compounds with NPY Y2 blocker | inhibition, % at 3.6 µM | 710 tested, 19% active | cell-based NPY-Y1 antagonism counterscreen; in the data active = inhibition above about 20%;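 also: cells challenged with NPY then isoproterenol with cAMP sensed through a CNG channel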
# NPY-Y2 ant conf – human NPY-Y2 antagonism, confirmation. shares compounds with NPY Y2 blocker. HEK293 NPY-Y2 CNG channel, membrane potential fluorescence. inhibition, % at 2.8 µM. 710 tested, 32% active;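 active = mean inhibition of triplicate wells above the hit cutoff set in the primary screen, cut at about 17% in these data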;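 also: 0% = DMSO with NPY challenge and 100% = BIIE0246 high control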
# * hit, by the source's call; . = not tested or not shown. A selection: hits, their analogues and other compounds. The true share with any hit is near 2.8%.
SMILES,NPY Y2 blocker,EP2 mod,NPY-Y2 PAM-ag,EP2 antag,NPY-Y1 PAM-ag,NPY Y1 blocker,NPY-Y1 antag ct,NPY-Y2 ant conf
COc1ccccc1NC(=O)CN1CCC(O)(c2nccn2C)CC1,.,-8,.,.,.,.,.,.
CCn1c(COc2ccc(Cl)cc2)nnc1SCC(=O)Nc1ccc(OC)cc1,.,-2,.,17,.,.,.,.
CC(C)(C)C1CCC(=NNc2nc3ccccc3[nH]2)CC1 (centres undefined),.,-50,-10,10,-14,2,.,.
CCNC(=O)CSc1nnc(-c2ccccc2)n1-c1ccc(OCC)cc1,-2,34,-15,6,6,3,.,.
COc1ccc(C2Nc3ccccc3C(=O)N2Cc2ccco2)cc1COc1ccccc1F (centres undefined),25*,12,-13,15,-12,19,6,11
CCCCc1cc(O)c(CCCC)c(O)c1,21*,-44,14,19,19,-6,-1,-4
CCOC(=O)c1c(CSC(=N)N)n(-c2ccc(Br)cc2)c2cc(Br)c(OC(C)=O)cc12,26*,-57,74*,15,81*,-3,14,16
Cc1ccc(N(CC(=O)NCc2ccccc2Cl)S(=O)(=O)c2cccs2)cc1,22*,26,1,4,-7,14,4,8
Cc1ccc2nc(Cl)c(CN(Cc3cccs3)C(=O)C3CC3)cc2c1,19*,40,-12,9,-39,18,15,12
CC(C)c1ccc2[nH]c(O)c(N=NC(=O)c3cccc(S(=O)(=O)Nc4ccc(Cl)cc4)c3)c2c1,.,7,18,2,5,0,.,.
Cc1nc2c3ccccc3nc(SCC(=O)c3ccc(Cl)cc3)n2n1,27*,6,-5,3,5,13,21*,15
COc1ccc(-c2nnc(SCC(=O)N3c4ccccc4Sc4ccccc43)o2)cc1,0,-2,8,3,13,13,.,.
CN(/N=C/c1ccncc1)C1=NS(=O)(=O)c2ccccc21,21*,16,4,5,25,4,2,1
COc1ccc(C2C(C(=O)Nc3ccccc3OC)=C(C)NC3=C2C(=O)CCC3)cc1 (centres undefined),.,-4,.,10,.,.,.,.
CCOc1ccc(-n2c(SCc3nc(-c4cccs4)no3)nnc2-c2ccncc2)cc1,18*,11,-2,5,-52,18,17,14
COc1ccc(OCC(=O)Nc2cccc3cccnc23)cc1,48*,4,-4,5,-10,12,11,24*
Cc1ccc(C(c2nnnn2C2CCCCC2)N2CCCCCC2)cc1 (centres undefined),.,4,.,5,.,.,.,.
c1ccc(N(c2ccccc2)c2nc(-n3ccnc3)nc(-n3ccnc3)n2)cc1,23*,-46,18,67*,36,3,6,3
Nc1ccc2nc(SCC(=O)N3CCOCC3)sc2c1,.,-12,-3,9,-2,2,.,.
CCOC(=O)C(C)Sc1nc2c(c(=O)[nH]c(=O)n2C)n1CCc1ccccc1 (centres undefined),2,21,-3,13,-14,-1,.,.
CCn1nc(C(=O)Nc2cccc3ccccc23)c(Cl)c1Cl,18*,18,-19,8,-34,15,11,11
CCCCCSc1nnc(-c2ccccc2N)c(=O)[nH]1,19*,17,-7,12,-11,7,15,12
Cc1cc(C(F)(F)F)nc(SCC(=O)c2cccc([N+](=O)[O-])c2)n1,19*,14,5,3,-5,0,3,5
CCOC(=O)CSc1ccc2ccccc2n1,.,42,-12,9,-32,6,.,.
Cc1ccc(C(=O)NC2c3ccccc3-c3ccccc32)cc1,19*,2,-7,5,5,16,12,11
COc1ccc(CCCC(=O)Nc2nc3c(s2)CCc2c-3cnn2C)c(C)c1,.,-78,.,8,.,.,.,.
CCC1(C)Cc2ccccc2-c2nc3n(c(=O)c21)CCCCC3 (centres undefined),4,57,-7,9,-13,4,.,.
O=S(=O)(c1cccc(S(=O)(=O)N2CCN(c3ccccc3F)CC2)c1)N1CCCC1,.,-1,.,15,.,.,.,.
